Results from ChEMBL document CHEMBL1150787, “The L80I substitution in the reverse transcriptase domain of the hepatitis B virus polymerase is associated with lamivudine resistance and enhanced viral replication in vitro” (Antimicrob Agents Chemother, 2007).
Calls of active or inactive are those of the source. No cut-off for these calls is given here.

How the values were obtained:
HBV genotype D [1] = assay: Antiviral activity against HBV genotype D with reverse transcriptase L80I mutation in human Huh7 cells assessed as viral replication yield at 1 uM after 5 days relative to control; format: functional, hepatitis B virus genotype D, Huh-7
Procedure, shortened: (§1)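 Huh7 transfectants were cultured for 5 days with or without 1 μM LMV. Intracellular core-associated HBV DNA was measured by Southern blot and densitometry. Yields were corrected for transfection efficiency by HBsAg in supernatant (IMX immunoassay) and expressed relative to the mean of uninhibited controls (1.0). Each value comes from at least three experiments.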

HBV genotype D [2] = assay: Antiviral activity against HBV genotype D with reverse transcriptase L180M/M204I mutation in human Huh7 cells assessed as inhibition of viral replication after 5 days; format: functional, organism-based; conditions: hepatitis B virus genotype D; Huh-7
Procedure, shortened: (§2)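 Huh7 cells grown in DMEM with 10% FBS at 37°C and 5% CO₂, then transiently transfected with each HBV construct. Cultures were exposed continuously to LMV at 0, 0.001, 0.01, 0.1, 1 or 10 μM for 5 days. Intracellular core-associated HBV DNA was quantified by Southern blot, autoradiography and densitometry, normalised to untreated controls. EC50 was taken from a three-parameter logistic fit of three pooled assays.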

HBV genotype D [3] = assay: Effect on replication efficiency of HBeAg-deficient HBV genotype D with precore G1896A mutation and reverse transcriptase L80I mutation in human Huh7 cells assessed as decrease viral replication yield at 1 uM after 5 days relative to control; format: functional, hepatitis B virus genotype D, Huh-7; design: scale not given: the % may be the effect or the level left; procedure, shortened: as §1
HBV genotype D [4] = assay: Antiviral activity against HBeAg-deficient HBV genotype D with precore G1896A mutation in human Huh7 cells assessed as inhibition of viral replication after 5 days; format: functional, organism-based; conditions: Hepatitis B virus, Huh-7, 120 h; procedure, shortened: as §2
HBV genotype D [5] = assay: Antiviral activity against HBeAg-deficient HBV genotype D with precore G1896A mutation and reverse transcriptase L80I/M204I mutation in human Huh7 cells assessed as viral replication yield at 1 uM after 5 days relative to control; format: functional, hepatitis B virus genotype D, Huh-7; procedure, shortened: as §1
HBV genotype D [6] = assay: Antiviral activity against HBeAg-deficient HBV genotype D with precore G1896A mutation and reverse transcriptase L80I mutation in human Huh7 cells assessed as inhibition of viral replication after 5 days; format: functional, organism-based; conditions: Hepatitis B virus, Huh-7, 120 h; procedure, shortened: as §2
HBV genotype D [7] = assay: Antiviral activity against HBV genotype D with reverse transcriptase L80I mutation in human Huh7 cells assessed as inhibition of viral replication after 5 days; format: functional, organism-based; conditions: Hepatitis B virus, Huh-7, 120 h; procedure, shortened: as §2
HBV genotype D [8] = assay: Antiviral activity against HBeAg-deficient HBV genotype D with precore G1896A mutation and reverse transcriptase L80I/L180M/M204I mutation in human Huh7 cells assessed as inhibition of viral replication after 5 days; format: functional, organism-based; conditions: hepatitis B virus genotype D; Huh-7; procedure, shortened: as §2
HBV genotype D [9] = assay: Antiviral activity against HBV genotype D in human Huh7 cells assessed as viral replication yield at 1 uM after 5 days relative to control; format: functional, hepatitis B virus genotype D, Huh-7
Procedure, shortened: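 Transiently transfected Huh7 cells were cultured for 5 days with or without 1 μM LMV. Intracellular core-associated HBV DNA was measured by Southern blot, corrected for transfection efficiency using supernatant HBsAg (IMX enzyme immunoassay), and expressed relative to the mean of the uninhibited controls (set to 1.0). Data come from at least three experiments.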

HBV genotype D [10] = assay: Antiviral activity against HBV genotype D in human Huh7 cells assessed as inhibition of viral replication after 5 days; format: functional, organism-based; conditions: Hepatitis B virus, Huh-7, 120 h
Procedure, shortened: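 Huh7 cells (DMEM, 10% FBS, 37°C, 5% CO2) at 60–80% confluence were transiently transfected with a wild-type HBeAg-negative HBV clone or mutants. They were exposed continuously to LMV (0–10 μM) or ADV (0–10 μM). Day-5 intracellular core-associated HBV DNA was measured by Southern blot, autoradiography and densitometry, normalized to untreated controls. Three assays were pooled; EC50 came from a three-parameter logistic fit.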

HBV genotype D [11] = assay: Antiviral activity against HBV genotype D with reverse transcriptase L80I/M204I mutation in human Huh7 cells assessed as viral replication yield at 1 uM after 5 days relative to control; format: functional, hepatitis B virus genotype D, Huh-7; procedure, shortened: as §1
HBV genotype D [12] = assay: Effect on replication efficiency of HBV genotype D with reverse transcriptase L80I/M204I mutation in human Huh7 cells assessed as increase in viral replication yield at 1 uM after 5 days relative to control; format: functional, hepatitis B virus genotype D, Huh-7; procedure, shortened: as §1
HBV genotype D [13] = assay: Antiviral activity against HBV genotype D with reverse transcriptase L80I/L180M/M204I mutation in human Huh7 cells assessed as inhibition of viral replication after 5 days; format: functional, organism-based; conditions: hepatitis B virus genotype D; Huh-7; procedure, shortened: as §2
HBV genotype D [14] = assay: Effect on replication efficiency of HBV genotype D with reverse transcriptase L80I mutation in human Huh7 cells assessed as decrease in viral replication yield at 1 uM after 5 days relative to control; format: functional, hepatitis B virus genotype D, Huh-7; design: scale not given: the % may be the effect or the level left; procedure, shortened: as §1
HBV genotype D [15] = assay: Effect on replication efficiency of HBV genotype D with reverse transcriptase L80I/L180M/M204I mutation in human Huh7 cells assessed as decrease in viral replication yield at 1 uM after 5 days relative to control; format: functional, hepatitis B virus genotype D, Huh-7; design: scale not given: the % may be the effect or the level left; procedure, shortened: as §1
HBV genotype D [16] = assay: Antiviral activity against HBeAg-deficient HBV genotype D with precore G1896A mutation and reverse transcriptase L180M/M204I mutation in human Huh7 cells assessed as inhibition of viral replication after 5 days; format: functional, organism-based; conditions: hepatitis B virus genotype D; Huh-7; procedure, shortened: as §2
HBV genotype D [17] = assay: Antiviral activity against HBeAg-deficient HBV genotype D with precore G1896A mutation and reverse transcriptase L80I/L180M/M204I mutation in human Huh7 cells assessed as viral replication yield at 1 uM after 5 days relative to control; format: functional, hepatitis B virus genotype D, Huh-7; procedure, shortened: as §1
HBV genotype D [18] = assay: Effect on replication efficiency of HBeAg-deficient HBV genotype D with precore G1896A mutation and reverse transcriptase L80I/M204I mutation in human Huh7 cells assessed as decrease in viral replication yield at 1 uM after 5 days relative to control; format: functional, hepatitis B virus genotype D, Huh-7; design: scale not given: the % may be the effect or the level left; procedure, shortened: as §1
HBV genotype D [19] = assay: Antiviral activity against HBeAg-deficient HBV genotype D with precore G1896A mutation and reverse transcriptase L80I/M204I mutation in human Huh7 cells assessed as inhibition of viral replication after 5 days; format: functional, organism-based; conditions: hepatitis B virus genotype D; Huh-7; procedure, shortened: as §2
HBV genotype D [20] = assay: Antiviral activity against HBeAg-deficient HBV genotype D with precore G1896A mutation and reverse transcriptase L180M/M204I mutation in human Huh7 cells assessed as viral replication yield at 1 uM after 5 days relative to control; format: functional, hepatitis B virus genotype D, Huh-7; procedure, shortened: as §1
HBV genotype D [21] = assay: Antiviral activity against HBV genotype D with reverse transcriptase L180M/M204I mutation in human Huh7 cells assessed as viral replication yield at 1 uM after 5 days relative to control; format: functional, hepatitis B virus genotype D, Huh-7; procedure, shortened: as §1
HBV genotype D [22] = assay: Antiviral activity against HBeAg-deficient HBV genotype D with precore G1896A mutation in human Huh7 cells assessed as viral replication yield at 1 uM after 5 days relative to control; format: functional, hepatitis B virus genotype D, Huh-7; procedure, shortened: as §1
HBV genotype D [23] = assay: Effect on replication efficiency of HBeAg-deficient HBV genotype D with precore G1896A mutation and reverse transcriptase L80I/L180M/M204I mutation in human Huh7 cells assessed as increase in viral replication yield at 1 uM after 5 days relative to control; format: functional, hepatitis B virus genotype D, Huh-7; procedure, shortened: as §1
HBV genotype D [24] = assay: Antiviral activity against HBeAg-deficient HBV genotype D with precore G1896A mutation and reverse transcriptase M204I mutation in human Huh7 cells assessed as viral replication yield at 1 uM after 5 days relative to control; format: functional, hepatitis B virus genotype D, Huh-7; procedure, shortened: as §1
HBV genotype D [25] = assay: Antiviral activity against HBV genotype D with reverse transcriptase L80I/L180M/M204I mutation in human Huh7 cells assessed as viral replication yield at 1 uM after 5 days relative to control; format: functional, hepatitis B virus genotype D, Huh-7; procedure, shortened: as §1
HBV genotype D [26] = assay: Antiviral activity against HBeAg-deficient HBV genotype D with precore G1896A mutation and reverse transcriptase L80I mutation in human Huh7 cells assessed as viral replication yield at 1 uM after 5 days relative to control; format: functional, hepatitis B virus genotype D, Huh-7; procedure, shortened: as §1
HBV genotype D [27] = assay: Antiviral activity against HBV genotype D with reverse transcriptase M204I mutation in human Huh7 cells assessed as inhibition of viral replication after 5 days; format: functional, organism-based; conditions: hepatitis B virus genotype D; Huh-7; procedure, shortened: as §2
HBV genotype D [28] = assay: Antiviral activity against HBeAg-deficient HBV genotype D with precore G1896A mutation and reverse transcriptase M204I mutation in human Huh7 cells assessed as inhibition of viral replication after 5 days; format: functional, organism-based; conditions: hepatitis B virus genotype D; Huh-7; procedure, shortened: as §2
HBV genotype D [29] = assay: Antiviral activity against HBV genotype D with reverse transcriptase L80I/M204I mutation in human Huh7 cells assessed as inhibition of viral replication after 5 days; format: functional, organism-based; conditions: hepatitis B virus genotype D; Huh-7; procedure, shortened: as §2
HBV genotype D [30] = assay: Antiviral activity against HBV genotype D with reverse transcriptase M204I mutation in human Huh7 cells assessed as viral replication yield at 1 uM after 5 days relative to control; format: functional, hepatitis B virus genotype D, Huh-7; procedure, shortened: as §1

With Nc1ccn([C@@H]2CS[C@H](CO)O2)c(=O)n1 [LAMIVUDINE] the “fold change (FC)” value (HBV genotype D [1]) was 0.06, the Activity (HBV genotype D [2]) was “inactive” and the Activity (HBV genotype D [3]) was 88%. For the same molecule, the EC50 (HBV genotype D [4]) was 460 nM, the “fold change (FC)” value (HBV genotype D [5]) was 0.27 and the EC50 (HBV genotype D [6]) was 30 nM. For the same molecule, the EC50 (HBV genotype D [7]) was 30 nM, the Activity (HBV genotype D [8]) was “inactive” and the “fold change (FC)” value (HBV genotype D [9]) was 0.33. The EC50 (HBV genotype D [10]) was 410 nM, the “fold change (FC)” value (HBV genotype D [11]) was 3.76 and the Activity (HBV genotype D [12]) was 902%. For the same molecule, the Activity (HBV genotype D [13]) was “inactive”, the Activity (HBV genotype D [14]) was 82% and the Activity (HBV genotype D [15]) was 48%. For the same molecule, the Activity (HBV genotype D [16]) was “inactive”, the “fold change (FC)” value (HBV genotype D [17]) was 3.27 and the Activity (HBV genotype D [18]) was 80%. The Activity (HBV genotype D [19]) was “inactive”, the “fold change (FC)” value (HBV genotype D [20]) was 0.54 and the “fold change (FC)” value (HBV genotype D [21]) was 0.65. The “fold change (FC)” value (HBV genotype D [22]) was 0.35, the Activity (HBV genotype D [23]) was 506% and the “fold change (FC)” value (HBV genotype D [24]) was 1.4. The “fold change (FC)” value (HBV genotype D [25]) was 0.34, the “fold change (FC)” value (HBV genotype D [26]) was 0.04 and the Activity (HBV genotype D [27]) was “inactive”. The Activity (HBV genotype D [28]) was “inactive”, the Activity (HBV genotype D [29]) was “inactive” and the “fold change (FC)” value (HBV genotype D [30]) was 0.38.
